Converted amounts (≈) assume the structure as drawn.
Columns and labels:
[1] = tested on: Human immunodeficiency virus 1; assay: Antiviral activity against HIV1 3B infected in human H9 cells; type: functional, organism-based; settings: Human immunodeficiency virus 1, 3B
[2] = Therapeutic index, ratio of CC50 for human H9 cells to EC50 for HIV1 3B; type: cell-based; settings: read-out: TI
[3] = tested on: Human immunodeficiency virus 1; assay: Antiviral activity against HIV1 RTMDR1 in human TZM-b1 cells after 48 hrs by luciferase reporter gene assay; type: functional, organism-based; settings: Human immunodeficiency virus 1, RTMDR1, TZM-b1, 48 h
In short: (§1)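 Single-round infection of TZM-bl cells with 200 TCID50 virus mixed with test sample at eight 4-fold serial dilutions. Incubated 48 h, then luciferase reagent was added and luminescence read. IC50 is the concentration giving 50% reduction in RLU versus virus-control wells, after subtracting background RLU.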

[4] = Therapeutic index, ratio of IC50 for human TZM-b1 cells to EC50 for HIV1 NL4-3; type: cell-based; settings: read-out: TI
In short: (§2)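 Cytotoxicity was measured with the CytoTox-Glo kit following the manufacturer's instructions. Antiviral EC50 came from the single-round TZM-bl luciferase assay: 200 TCID50 virus, eight 4-fold sample dilutions, 48 h, and 50% RLU reduction versus virus control after background subtraction.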

[5] = Therapeutic index, ratio of CC50 for human H9 cells to EC50 for HIV1 RTMDR1; type: cell-based; settings: read-out: TI
[6] = tested on: Human immunodeficiency virus 1; assay: Antiviral activity against HIV1 RTMDR1 in human MT4 cells; type: functional, organism-based; settings: Human immunodeficiency virus 1, RTMDR1, MT4
[7] = Solubility of the compound in water after 1 hr; type: physicochemical; settings: for solubility: HPLC grade water, 1 h
In short: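 Excess solid compound was added to HPLC-grade water and sonicated in an ultrasonic bath at room temperature for 1 h. Undissolved solid was removed with a PTFE syringe filter. Dissolved concentration was quantified by HPLC on a C18 column (2.1 mm × 100 mm) at a flow rate of 200 μL/min.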

[8] = tested on: Human immunodeficiency virus 1; assay: Antiviral activity against wild type HIV1 NL4-3 in human TZM-b1 cells after 48 hrs by luciferase reporter gene assay; type: functional, organism-based; settings: Human immunodeficiency virus 1, NL4-3, TZM-b1, 48 h; in short: as §1
[9] = Therapeutic index, ratio of IC50 for human TZM-b1 cells to EC50 for HIV1 RTMDR1; type: cell-based; settings: read-out: TI; in short: as §2
[10] = Therapeutic index, ratio of CC50 for human H9 cells to EC50 for HIV1; type: cell-based; settings: read-out: TI
[11] = Cytotoxicity against human TZM-b1 cells; type: cell-based
In short: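 Cytotoxicity in TZM-bl cells read with the CytoTox-Glo luminescent assay, run according to the kit instructions.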

[12] = tested on: Human immunodeficiency virus 1; assay: Antiviral activity against HIV1 infected in human H9 cells; type: functional, organism-based; settings: Human immunodeficiency virus 1, H9

Structure (SMILES)	EC50 [1] [nM]	selectivity ratio [2]	EC50 [3] [nM]	selectivity ratio [4]	selectivity ratio [5]	EC50 [6] [nM]	solubility [7] [µg/mL]	EC50 [8] [nM]	selectivity ratio [9]	selectivity ratio [10]	IC50 [11] [nM]	EC50 [12] [nM]	solubility at 1 h ([7]; water) [µg/mL]
Cc1cc(=O)oc2c3c(ccc12)OC(C)(C)[C@H](OC(=O)[C@@]12CC[C@@](C)(C(=O)O1)C2(C)C)[C@@H]3OC(=O)[C@@]12CC[C@@](C)(C(=O)O1)C2(C)C	5.9	6660											
CCc1cc(=O)c2ccc3c(c2o1)[C@@H](OC(=O)[C@@]12CC[C@@](C)(C(=O)O1)C2(C)C)[C@@H](OC(=O)[C@@]12CC[C@@](C)(C(=O)O1)C2(C)C)C(C)(C)O3			110	94	60	110	< 0.9	70	60	94	6600	70	
CNc1c(C)oc2c3c(ccc2c1=O)OC(C)(C)[C@H](OC(=O)[C@@]12CC[C@@](C)(C(=O)O1)C2(C)C)[C@@H]3OC(=O)[C@@]12CC[C@@](C)(C(=O)O1)C2(C)C			450	> 200				300	> 130		> 60000		
Cc1oc2c3c(ccc2c(=O)c1Br)OC(C)(C)[C@H](OC(=O)[C@@]12CC[C@@](C)(C(=O)O1)C2(C)C)[C@@H]3OC(=O)[C@@]12CC[C@@](C)(C(=O)O1)C2(C)C			570	14				550	14		7700		
Cc1cc(=O)c2c(C)cc3c(c2o1)[C@@H](OC(=O)[C@@]12CC[C@@](C)(C(=O)O1)C2(C)C)[C@@H](OC(=O)[C@@]12CC[C@@](C)(C(=O)O1)C2(C)C)C(C)(C)O3			49	420				36	310		15000		5.2 (≈ 7.99 µM)
Cc1oc2c3c(cc(C)c2c(=O)c1Br)OC(C)(C)[C@H](OC(=O)[C@@]12CC[C@@](C)(C(=O)O1)C2(C)C)[C@@H]3OC(=O)[C@@]12CC[C@@](C)(C(=O)O1)C2(C)C			910	> 24				590	> 15		> 14000		
Cc1oc2c3c(c(Br)c(C)c2c(=O)c1Br)OC(C)(C)[C@H](OC(=O)[C@@]12CC[C@@](C)(C(=O)O1)C2(C)C)[C@@H]3OC(=O)[C@@]12CC[C@@](C)(C(=O)O1)C2(C)C			> 12000	> 1.2				10000			> 12000		
Cc1cc(=O)c2c(CBr)cc3c(c2o1)[C@@H](OC(=O)[C@@]12CC[C@@](C)(C(=O)O1)C2(C)C)[C@@H](OC(=O)[C@@]12CC[C@@](C)(C(=O)O1)C2(C)C)C(C)(C)O3			1200	11				810	7.4		8900		
CCc1cc(=O)c2c(C)cc3c(c2o1)[C@@H](OC(=O)[C@@]12CC[C@@](C)(C(=O)O1)C2(C)C)[C@@H](OC(=O)[C@@]12CC[C@@](C)(C(=O)O1)C2(C)C)C(C)(C)O3			54	110				100	200		11000		
CCc1cc(=O)c2c(CC)cc3c(c2o1)[C@@H](OC(=O)[C@@]12CC[C@@](C)(C(=O)O1)C2(C)C)[C@@H](OC(=O)[C@@]12CC[C@@](C)(C(=O)O1)C2(C)C)C(C)(C)O3			340	> 120				250			> 30000		
CC1(C)Oc2ccc3c(=O)cc(CBr)oc3c2[C@@H](OC(=O)[C@@]23CC[C@@](C)(C(=O)O2)C3(C)C)[C@H]1OC(=O)[C@@]12CC[C@@](C)(C(=O)O1)C2(C)C			560	3				550	3		1700		
CC(Br)c1cc(=O)c2ccc3c(c2o1)[C@@H](OC(=O)[C@@]12CC[C@@](C)(C(=O)O1)C2(C)C)[C@@H](OC(=O)[C@@]12CC[C@@](C)(C(=O)O1)C2(C)C)C(C)(C)O3 (stereo partly drawn)											3500		
CC(Br)(Br)c1cc(=O)c2ccc3c(c2o1)[C@@H](OC(=O)[C@@]12CC[C@@](C)(C(=O)O1)C2(C)C)[C@@H](OC(=O)[C@@]12CC[C@@](C)(C(=O)O1)C2(C)C)C(C)(C)O3			450	1.8				1000	4		1800		
CC1(C)Oc2ccc3c(=O)cc(CC#N)oc3c2[C@@H](OC(=O)[C@@]23CC[C@@](C)(C(=O)O2)C3(C)C)[C@H]1OC(=O)[C@@]12CC[C@@](C)(C(=O)O1)C2(C)C			1400	9.4				1800	12		17000		
Cc1c(C#N)oc2c3c(ccc2c1=O)OC(C)(C)[C@H](OC(=O)[C@@]12CC[C@@](C)(C(=O)O1)C2(C)C)[C@@H]3OC(=O)[C@@]12CC[C@@](C)(C(=O)O1)C2(C)C			1900	290				140	21		40000		
CNCc1cc(=O)c2ccc3c(c2o1)[C@@H](OC(=O)[C@@]12CC[C@@](C)(C(=O)O1)C2(C)C)[C@@H](OC(=O)[C@@]12CC[C@@](C)(C(=O)O1)C2(C)C)C(C)(C)O3			690	> 100				290	> 43		> 30000		
CCc1oc2c3c(ccc2c(=O)c1Br)OC(C)(C)[C@H](OC(=O)[C@@]12CC[C@@](C)(C(=O)O1)C2(C)C)[C@@H]3OC(=O)[C@@]12CC[C@@](C)(C(=O)O1)C2(C)C			990	> 24				1100	> 28		> 27000		
Cc1oc2c3c(ccc2c(=O)c1I)OC(C)(C)[C@H](OC(=O)[C@@]12CC[C@@](C)(C(=O)O1)C2(C)C)[C@@H]3OC(=O)[C@@]12CC[C@@](C)(C(=O)O1)C2(C)C			1600	18				730	8		13000		
CCc1oc2c3c(ccc2c(=O)c1C#N)OC(C)(C)[C@H](OC(=O)[C@@]12CC[C@@](C)(C(=O)O1)C2(C)C)[C@@H]3OC(=O)[C@@]12CC[C@@](C)(C(=O)O1)C2(C)C			790	> 54				550	> 37		> 30000		
Cc1oc2c3c(ccc2c(=O)c1N)OC(C)(C)[C@H](OC(=O)[C@@]12CC[C@@](C)(C(=O)O1)C2(C)C)[C@@H]3OC(=O)[C@@]12CC[C@@](C)(C(=O)O1)C2(C)C			470	130				250	68		32000		
CCc1oc2c3c(ccc2c(=O)c1N)OC(C)(C)[C@H](OC(=O)[C@@]12CC[C@@](C)(C(=O)O1)C2(C)C)[C@@H]3OC(=O)[C@@]12CC[C@@](C)(C(=O)O1)C2(C)C			310	190			10.3 (≈ 15.5 µM)	120	74		23000		
CCc1oc2c3c(ccc2c(=O)c1NC)OC(C)(C)[C@H](OC(=O)[C@@]12CC[C@@](C)(C(=O)O1)C2(C)C)[C@@H]3OC(=O)[C@@]12CC[C@@](C)(C(=O)O1)C2(C)C			1100	73				440	29		32000		
CC1(C)Oc2ccc3c(=O)cc(CN4CCOCC4)oc3c2[C@@H](OC(=O)[C@@]23CC[C@@](C)(C(=O)O2)C3(C)C)[C@H]1OC(=O)[C@@]12CC[C@@](C)(C(=O)O1)C2(C)C				> 14					> 6.3		> 28000		
CN(C)CCCN1CCN(Cc2cc(=O)c3ccc4c(c3o2)[C@@H](OC(=O)[C@@]23CC[C@@](C)(C(=O)O2)C3(C)C)[C@@H](OC(=O)[C@@]23CC[C@@](C)(C(=O)O2)C3(C)C)C(C)(C)O4)CC1											17000		
CC1(C)Oc2ccc3c(=O)cc(CNCc4ccncc4)oc3c2[C@@H](OC(=O)[C@@]23CC[C@@](C)(C(=O)O2)C3(C)C)[C@H]1OC(=O)[C@@]12CC[C@@](C)(C(=O)O1)C2(C)C				> 1.3				21000	> 1.3		> 27000		
Cc1cc(=O)c2ccc3c(c2o1)[C@@H](OC(=O)[C@@]12CC[C@@](C)(C(=O)O1)C2(C)C)[C@@H](OC(=O)[C@@]12CC[C@@](C)(C(=O)O1)C2(C)C)C(C)(C)O3			190	110				100	58		11000		
CC1(C)Oc2ccc3ccc(=O)oc3c2[C@@H](OC(=O)C23CCC(C)(C(=O)O2)C3(C)C)[C@H]1OC(=O)C12CCC(C)(C(=O)O1)C2(C)C (stereo partly drawn)	49	328											

From ChEMBL document CHEMBL1221394, “Anti-AIDS agents 79. Design, synthesis, molecular modeling and structure-activity relationships of novel dicamphanoyl-2',2'-dimethyldihydropyranochromone (DCP) analogs as potent anti-HIV agents” (Bioorg Med Chem, 2010)
